According to PubChem BioAssay AID720543 (The Scripps Research Institute Molecular Screening Center, 2013):
About 2,000 (0.54%) of roughly 370,000 compounds were called active. Many of the other results were omitted from the sample, so actives are more common in it than they were. A number with no mark means an inactive call.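 The calls were made as follows: active = inhibition exceeding the mean over every tested compound plus 3 SD (cut at about 30% in these data); inactive = the rest.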

molecular target: (Lyso)-N-acylphosphatidylethanolamine lipase (Mus musculus) (UniProt Q8VD66); experiment: mouse ABHD4 hydrolase activity blockers – biochemical, fluorescence polarization, primary screen (AID 720543); conditions: purified mABHD4, FP-Rh probe fluorescence polarization; at 8.92 µM; hits give high values;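 also: 0% = plate median of compound wells and 100% = S159A mutant with DMSO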
How it was run: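 assay system = mABHD4 protein | compound dosing = single nominal dose of 8.92 µM, 0.89% DMSO final | read-out basis = percent inhibition of probe binding, normalized to plate controls | schedule = Enzyme–compound pre-incubation 45 min, then probe 60 min, both 25 °C | detection = fluorescence polarization, excitation 525 nm, emission 598 nm, BODIPY TMR filters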

Chain of (Lyso)-N-acylphosphatidylethanolamine lipase (Mus musculus) (Q8VD66 whole entry, looked up): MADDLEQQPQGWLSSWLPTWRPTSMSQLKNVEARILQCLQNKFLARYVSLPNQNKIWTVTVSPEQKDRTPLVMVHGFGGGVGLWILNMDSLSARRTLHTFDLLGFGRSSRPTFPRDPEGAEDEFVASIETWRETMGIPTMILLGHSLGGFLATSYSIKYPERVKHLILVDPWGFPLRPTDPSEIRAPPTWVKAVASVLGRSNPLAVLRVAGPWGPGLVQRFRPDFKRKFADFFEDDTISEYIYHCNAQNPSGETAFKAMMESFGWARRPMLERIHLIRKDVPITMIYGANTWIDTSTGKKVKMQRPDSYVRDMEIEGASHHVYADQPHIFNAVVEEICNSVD

Compound | inhibition
O=C(CCS(=O)(=O)c1ccccc1)Nc1ccc(Cl)c(Cl)c1 | -9.05%
CCC(C)[C@@H](C(=O)OC)N(CCc1cn(Cc2ccccc2)nn1)S(=O)(=O)c1ccccc1Br (some centres not stated) | -6.72%
COc1cc(NC(=S)NNC(=O)CC(C)C)c(OC)cc1Cl | 1.23%
Cc1[nH]nc2c1C(c1ccc(Br)cc1)NC2=O (configuration not stated) | 7.99%
Oc1ccc(/C=N/Nc2ccc(C(F)(F)F)cn2)cc1O | 36.2% (active)
COc1ccc(OC)c(NC(=O)c2ccc3c(c2)C(=O)N(c2ccc(OC(C)=O)cc2)C3=O)c1 | 3.91%
CN(C)CC(=O)N[C@@H]1C[C@@H]2O[C@H](CO)CC[C@@H]2O[C@@H]1CCc1ccc(C#Cc2ccccc2)cc1 | 3.38%
CC(c1c[nH]c2ccccc12)c1c(-c2ccccc2)n(C)c2ccccc12 (configuration not stated) | -21.7%
CCC(=O)Nc1ccc2c(c1)C(=O)N(C)[C@@H]1CC[C@@H](CC(=O)NCCc3ccccc3)O[C@H]1CO2 | -0.19%
Nc1[nH]c(C(=O)c2ccccc2)c(-c2ccc(Br)cc2)c1C(=O)NC1CC1 | 1.95%
CCCCCCCCNS(=O)(=O)/C=C/c1cc(C)ccc1CNC(=O)OC(C)(C)C | -4.09%
Nc1nc2c(ncn2[C@@H]2O[C@H](C(=O)N[C@@H](Cc3ccccc3)C(=O)NCc3ccccc3)[C@@H](O)[C@H]2O)c(=O)[nH]1 | 1.72%
CCC1(C)Cc2c(sc3nnn(CC(=O)Nc4ccc(Cl)cc4)c(=O)c23)CO1 (configuration not stated) | -18.9%
O=C(N1CCOCC1)N1CC[C@H]2[C@H](CCCN2Cc2ccc(F)cc2)C1 | 4.72%
c1csc(-c2nnc(COc3ccc4c(c3)OCO4)o2)c1 | 2.17%
CCN1C(=O)/C(=C\N2CCOCC2)SC1=S | 9.79%
Cc1cc(C(=O)COc2ccccc2[N+](=O)[O-])c(C)n1-c1cccc(S(=O)(=O)N2CCOCC2)c1 | -5.94%
O=C(c1cccnc1)N(c1cc2sc(=O)oc2c2ccccc12)S(=O)(=O)c1ccccc1 | 61.7% (active)
O=C(Nn1c(SCc2ccc([N+](=O)[O-])cc2)nc2ccccc2c1=O)c1ccc(F)cc1 | -52.4%
COCCNC(=S)Nc1cc(S(=O)(=O)N2CCOCC2)ccc1N1CCCCC1 | 1.6%
Nc1ccc2nc3c(=O)[nH]c(=S)[nH]c3nc2c1 | 53.6% (active)
O=C1CC(c2ccccc2)C(c2ccccc2)=NN1 (configuration not stated) | -2.08%

Compound | inhibition
CN(C1CCS(=O)(=O)C1)S(=O)(=O)c1ccc2ccccc2c1 (configuration not stated) | 3.99%
O=C(O)c1ccc(N/N=C/c2cn(-c3ccccc3)nc2-c2cccs2)cc1 | 34.6% (active)
CCCCc1c(-c2ccc(Br)cc2)ncn1CCc1ccccc1OC | -0.8%
COCc1cccc(-c2csc(C(O)c3ccc(F)cc3)n2)c1 (configuration not stated) | -6.65%
Cc1ccc(S(=O)(=O)/N=S(\C)C(C)C)cc1 (configuration not stated) | -2.12%
O=C(COc1ccc(Cl)cc1)NCCSc1ccccc1 | -6.3%
COC(=O)c1c(-c2ccc(OC)cc2)c2c(c3c4cc(OC)ccc4n(S(=O)(=O)c4ccc(F)cc4)c13)C(=O)N(C)C2 | -0.06%
NC(N)=N/N=C/c1ccc(OCc2ccc(Cl)cc2Cl)cc1 | 31.7% (active)
CCc1ccccc1NC(=S)Nc1cc(OC)c(NC(=O)C(C)C)cc1OC | 33.4% (active)
Cn1c(SCC(=O)N/N=C/c2ccc(O)c(O)c2)nc2ccccc21 | 30.7% (active)
CCOC(=O)[C@H]1Nc2ccc(Cl)cc2[C@@H]2[C@H]1C1CC(c3ccccc31)N2C(=O)OCc1ccccc1 (some centres not stated) | 46.2% (active)
Clc1ccc2nc(CSc3ccccc3)cn2c1 | 0.19%
CC(=O)Nc1ccc(OC[C@@H](O)CN2CCC(C(O)(c3ccccc3)c3ccccc3)CC2)cc1 | -3.77%
Cc1cc(C)nc(NC(=S)N2CCN(c3ccc(C(F)(F)F)cn3)CC2)c1 | 8.35%
Cc1ccccc1OCC(=O)NCC(=O)OCC(=O)c1ccc2ccccc2c1 | 3.01%
O=c1[nH]n(-c2ccc([N+](=O)[O-])cc2)c(=O)c2ccccc12 | 59.3% (active)
COc1cccc(CNC(=O)[C@H]2CCCN2C(=O)[C@H]2CCCN2C(=O)c2cc(F)cc(F)c2)c1 | 1.83%
CCCC(=O)N1c2ccc(-c3csc(N)n3)cc2CC1C (configuration not stated) | 6.5%
CCOC(=O)C1CCN(C(=O)c2oc3ccc(S(=O)(=O)N4CCCCCC4)cc3c2C)CC1 | 6.37%
CCOC(=O)[C@]12CCC=C1N(Cc1ccccc1)C(=O)[C@H](CC(=O)N1CCCC1)C2 | -6.55%
CC(=O)Oc1ccc(N(C(C)=O)S(=O)(=O)c2ccc3ccccc3c2)cc1Br | 32.3% (active)
c1ccc(CNCc2ccc(CNCc3ccccc3)cc2)cc1 | 5.37%

Compound | inhibition
CC(C)(C)NC(=O)C(c1cccnc1)N(C(=O)c1cnco1)c1ccc(C(C)(C)C)cc1 (configuration not stated) | -5.63%
Cc1ccccc1CN1CCCCC(NC(=O)Nc2ccccc2F)C1=O (configuration not stated) | 3.77%
O=C(CSc1nnc(-c2ccccn2)n1-c1ccc(Cl)cc1)Nc1ccccc1-c1ccccc1 | -9.15%
Nn1c(SCC(=O)N2c3ccccc3Sc3ccccc32)nnc1-c1n[nH]c2c1CCC2 | -15.8%
O=C(OCc1ccccc1)N1CCC2CC1c1cc(N3CCN(S(=O)(=O)c4cc(Cl)cc(Cl)c4)CC3)ccc12 (configuration not stated) | 2.29%
O=C1COc2ccc(C(=O)COC(=O)c3ccccc3Cl)cc2N1 | -1.93%
CCOC(=O)C1CCN(C(=O)C(C)(C)NC(=O)Nc2ccccc2Cl)CC1 | -3.65%
C#CCN([C@H](C(=O)OC)C(C)CC)S(=O)(=O)c1ccccc1Br (some centres not stated) | -0.06%
O=C(NC(=S)Nc1ccc(Cl)c(C(=O)O)c1)c1cncc(Br)c1 | -0.66%
OCCNc1nc(Nc2ccc(Cl)c(Cl)c2)nc2ccccc12 | 39.5% (active)
COc1ccnc(C(=O)N2CCC(Oc3cccnc3)CC2)c1 | 3.41%
CCn1c(SCC(=O)Nc2cccc(F)c2)nnc1-c1cc2cc(Br)ccc2o1 | -4.13%
COc1ccc2nc(Nc3nc4ccc(NC(C)=O)cc4s3)sc2c1 | 37.7% (active)
CC(NC(=O)C1CCCN(S(=O)(=O)c2ccc(-n3cnnn3)cc2)C1)c1ccc(F)cc1 (configuration not stated) | -0.78%
COc1cc(C(=S)NC2CCCCC2)ccc1O | 0.73%
Cc1nc2cc(C(F)(F)F)ccc2n1CCNc1nc(-c2cc(Cl)c(N)c(Cl)c2)cs1 | 5.15%
COC(=O)C[C@@H]1CC[C@@H]2[C@@H](COc3ccc(NC(=O)Nc4ccc(F)c(F)c4)cc3C(=O)N2C)O1 | 4.06%
CCC(C)Cn1c(O)cc2nn(-c3nc4ccccc4s3)c(=O)c-2c1C (configuration not stated) | 44.6% (active)
CCOC(=O)C1=C(C)N=C2c3ccccc3C(=O)C2C1c1ccc(Br)cc1 (configuration not stated) | 46.9% (active)
COc1ccc(-c2ccccc2C2Cc3nnccc3CN2C(=O)Nc2ccccc2)cc1 (configuration not stated) | -13%
CCN1CCN(C(=O)CN(C)S(=O)(=O)c2ccc3ccccc3c2)CC1 | 4.18%
O=C(CN1CCCCCC1)N1c2ccccc2Sc2ccc(C(F)(F)F)cc21 | -5.91%

Compound | inhibition
COC(=O)c1cccc(Cn2ccc3ccc(-c4ccc5ccn(C(=O)C6CCCCC6)c5c4)cc32)c1 | 3.18%
CC(C)C(=O)N1c2ccccc2NC2=C(C(=O)CCC2)C1c1ccc(N(C)C)cc1 (configuration not stated) | 7.43%
O=C(C1CCCO1)N1CCN(S(=O)(=O)c2ccc(Br)cc2)CC1 (configuration not stated) | 1.47%
Cc1nc(CNc2ncnc3ccc(-c4ccc5c(c4)OCO5)cc23)cs1 | -1.75%
C/C(=N/N1CCN(Cc2cccc3ccccc23)CC1)c1cccnc1 | -2.15%
CC1CN(C2CCCCC2)c2nc3c(c(=O)n(C)c(=O)n3C)n2C1 (configuration not stated) | -5.35%
CCOC(=O)C1=C(C)NC(SC)=NC1c1ccccc1 (configuration not stated) | 4.01%
O=[N+]([O-])/C=C/c1ccc2c(ccn2Cc2ccccc2)c1 | -15%
CCCNC(=O)CN(Cc1ccccc1F)S(=O)(=O)c1ccc(C)cc1 | -5.78%
COC(=O)c1ccc(CN(c2ccccc2OC)S(=O)(=O)c2cccs2)o1 | 4.33%
CC(C)c1ccc(CC(=O)N2CCC2(C)C(=O)NS(=O)(=O)c2ccc(C(C)(C)C)cc2)cc1 (configuration not stated) | 59% (active)
Cc1cc(Cl)c(S(=O)(=O)Nc2ccc3c(c2)OCCO3)cc1OCC(N)=O | -2.74%
Oc1ccc(N=Cc2sc3ccccc3c2Cl)cc1 | 88.4% (active)
CCOC(=O)Cn1c2c(n(-c3ccc(F)cc3)c1=O)C=C(c1ccccc1)[C@@H](C)C(C(=O)N(C)C1CCCCC1)=C2 | 34.2% (active)
CC(C)(C)c1ccc(S(=O)(=O)NCC2CCN(C(=O)C(=O)c3cc4ccccc4o3)CC2)cc1 | -26.4%
COc1ccc(S(=O)(=O)NC(C)c2ccccc2)cc1C(=O)N1CCCCC1 (configuration not stated) | 3.07%
CCOc1ccccc1NS(=O)(=O)c1c[nH]c(C(=O)OC)c1 | -5.46%
COc1ccccc1-c1n[nH]nc1C1=CC(=O)CC(C)(C)C1 | -5.54%
Cc1ccc2c(C)c(C(=O)N(C)CCC3CCCCO3)oc2c1C (configuration not stated) | 2.89%
Oc1c(Cl)cc(Cl)c(Cl)c1Cc1c(O)c(Cl)cc(Cl)c1Cl | -117%
CC1CCN(c2ccc(C(=O)Nc3nnc(C4CC4)s3)cc2[N+](=O)[O-])CC1 | 2.94%
CNc1[nH]ncc1[N+](=O)[O-] | 7.62%

Compound | inhibition
Cc1ccc(OCCOCCOc2ccc(Br)cc2/C=N\NC(=O)c2ccncc2)cc1 | -84.8%
O=C(CSc1nc2ccccc2s1)NN=Cc1ccc(O)cc1O | 0.63%
Cc1cc2ccccc2n1CCNC(=O)COc1ccc2ccccc2c1 | 40.9% (active)
O=C1c2ccccc2C(=O)C1C(=O)C1CC1 | 10.5%
Cc1ccc(C)c(NC(=O)CCS(=O)(=O)c2ccccc2)c1 | -4.18%
O=C(Nc1ccccc1[N+](=O)[O-])C1C(c2ccccc2)=C1c1ccccc1 | -0.35%
O=C(OCc1ccccc1F)c1ccc2c(c1)OCCO2 | 1.07%
CO[C@@H]1CN(C)C(=O)c2cc(NC(=O)C3CC3)ccc2OC[C@H](C)N(C(=O)CN2CCOCC2)C[C@@H]1C | -0.34%
CN(C)c1ccc(NC(=O)NC2CCCCN(Cc3ccc(Cl)cc3)C2=O)cc1 (configuration not stated) | 14%
O=C(Nc1cc(F)cc(F)c1)OC1CCC12CCC(c1ccccc1)CC2 (configuration not stated) | -31.2%
CCOc1[nH]n(-c2ccc(Cl)cc2)c(=O)c1C=Nc1ccc(O)cc1 | 37.3% (active)
CN(C)c1ccc(C(CC(=O)O)C(=O)O)cc1 (configuration not stated) | 24.1%
CC(C)CNS(=O)(=O)CC1NCCc2ccccc21 (configuration not stated) | 3.38%
O=C(C(=O)N1CCC(CNC(=O)c2cccnc2Cl)CC1)c1cccs1 | 2.01%
CNC(=S)NNC(=O)c1oc2nc(-c3ccccc3)cc(-c3ccco3)c2c1N | 37.3% (active)
Cc1c(CC(=O)N2CCN(C(=O)C3COc4ccccc4O3)CC2)c(=O)oc2c(O)c(O)ccc12 (configuration not stated) | 31.1% (active)
Cc1cccc(C(=O)NC(=S)N2CCN(c3ccc([N+](=O)[O-])cc3)CC2)c1 | -5.02%
C=C(C)C1CC23C(=O)C4(C(=O)c5ccccc5)C[C@@]5(C)CCC(CC2C1(C)C)(C4=O)C35OC (some centres not stated) | -1.09%
Cc1c(NC(=O)C(=O)N/N=C/c2cccs2)c(=O)n(-c2ccccc2)n1C | 3.46%
